Data as given in ChEMBL document CHEMBL4177749, “A Synthetic Dual Drug Sideromycin Induces Gram-Negative Bacteria To Commit Suicide with a Gram-Positive Antibiotic” (J Med Chem, 2018).
≈ marks a conversion by molar mass, not a printed value.

Legend:
Acinetobacter baumannii [1] = assay: Antibacterial activity against Acinetobacter baumannii ATCC 17978 after 18 hrs by broth microdilution method; format: functional; details: ATCC 17978, 18 h
Acinetobacter baumannii [2] = assay: Antibacterial activity against Acinetobacter baumannii ATCC 17978 transfected with pNT255 after 18 hrs by broth microdilution method; format: functional; details: ATCC 17978, 18 h
Acinetobacter baumannii [3] = assay: Antibacterial activity against Acinetobacter baumannii ATCC 17978 transfected with pNT255:ADC-1 after 18 hrs by broth microdilution method; format: functional; details: ATCC 17978, 18 h
Acinetobacter baumannii [4] = assay: Antibacterial activity against Acinetobacter baumannii ATCC 17961 clinical isolate after 18 hrs by broth microdilution method; format: functional; details: ATCC 17961, 18 h
Acinetobacter baumannii [5] = assay: Antibacterial activity against Acinetobacter baumannii ATCC BAA 1793 clinical isolate after 18 hrs by broth microdilution method; format: functional; details: ATCC BAA 1793, 18 h
Acinetobacter baumannii [6] = assay: Antibacterial activity against Acinetobacter baumannii ATCC BAA 1797 clinical isolate after 18 hrs by broth microdilution method; format: functional; details: ATCC BAA 1797, 18 h
Acinetobacter baumannii [7] = assay: Antibacterial activity against Acinetobacter baumannii ATCC BAA 1800 clinical isolate after 18 hrs by broth microdilution method; format: functional; details: ATCC BAA 1800, 18 h
Escherichia coli = assay: Antibacterial activity against Escherichia coli DC0 after 18 hrs by broth microdilution method; format: functional; details: DC0, 18 h
Pseudomonas aeruginosa [8] = assay: Antibacterial activity against wild type Pseudomonas aeruginosa KW799 after 18 hrs by broth microdilution method; format: functional; details: KW799, 18 h
Pseudomonas aeruginosa [9] = assay: Antibacterial activity against Pseudomonas aeruginosa by broth microdilution method; format: functional
Pseudomonas aeruginosa [10] = assay: Antibacterial activity against Pseudomonas aeruginosa ATCC 27853 by broth microdilution method; format: functional
Pseudomonas aeruginosa [11] = assay: Antibacterial activity against Pseudomonas aeruginosa PAO1 ATCC […] by broth microdilution method; format: functional
Beta-lactamase = Beta-lactamase (Acinetobacter baumannii, UniProt Q9L4R5); assay: Drug metabolism assessed as Acinetobacter baumannii ADC-1-mediated (S)-N-((3-(3-Fluoro-4-(4-glycylpiperazin-1-yl)phenyl)-2-oxooxazolidin-5-yl)methyl)acetamide release at 20 uM after 40 mins by LC/MS method; format: ADME
In short: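 Purified ADC-1 β-lactamase (expressed as described earlier) […] with 20 μM conjugate in 50 mM sodium phosphate, pH 7.4, 1% DMSO final, room temperature, 40 min. Release of the oxazolidinone followed by LC/MS. Controls run under the same conditions: conjugate alone (20 μM) and enzyme alone (1 μM).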

SMILES	MIC (Acinetobacter baumannii [1])	MIC (Acinetobacter baumannii [2])	MIC (Acinetobacter baumannii [3])	MIC (Acinetobacter baumannii [4])	MIC (Acinetobacter baumannii [5])	MIC (Acinetobacter baumannii [6])	MIC (Acinetobacter baumannii [7])	MIC (Escherichia coli)	MIC (Pseudomonas aeruginosa [8])	MIC (Pseudomonas aeruginosa [9])	MIC (Pseudomonas aeruginosa [10])	MIC (Pseudomonas aeruginosa [11])	Drug metabolism (Beta-lactamase)
CC(=O)NC[C@H]1CN(c2ccc(N3CCN(C(=O)CNC(=O)CN(CCCCNC(=O)c4cccc(O)c4O)C(=O)c4cccc(O)c4O)CC3)c(F)c2)C(=O)O1	> 50 µM	> 50 µM	> 50 µM	> 50 µM	> 50 µM	> 50 µM	> 50 µM	> 50 µM	> 50 µM				
CC(=O)Oc1cccc(C(=O)NCCCCN(CC(=O)N[C@@H](C(=O)N[C@@H]2C(=O)N3[C@@H]2SC(C)(C)[C@@H]3C(=O)O)c2ccc(O)cc2)C(=O)c2cccc(OC(C)=O)c2OC(C)=O)c1OC(C)=O										0.02 to 0.16 µM (≈ 0.0187 to 0.149 µg/mL)			
CC(O)C(NCC(=O)NC(=O)C(CCCNC(=O)CCCCCCCCC(=O)NC(C(=O)N[C@@H]1C(=O)N2[C@@H]1SC(C)(C)[C@@H]2C(=O)O)c1ccccc1)NC(=O)C(CCCN(O)C=O)NC(=O)C(CO)NC(=O)C1CCN=C2C(NC(=O)CCC(N)=O)=Cc3cc(O)c(O)cc3N21)C(=O)NC(CO)C(=O)NC1CCCN(O)C1=O (stereo partly specified)											0.024 µM (≈ 0.0386 µg/mL)	> 100 µM	
CC(=O)OCC1=C(C(=O)O)N2C(=O)[C@@H](NC(=O)C(NC(=O)CN(CCCCNC(=O)c3cccc(O)c3O)C(=O)c3cccc(O)c3O)c3ccccc3)[C@H]2SC1 (stereo partly specified)	0.4 µM (≈ 0.322 µg/mL)	0.4 µM (≈ 0.322 µg/mL)	> 50 µM	0.8 µM (≈ 0.645 µg/mL)	12.5 µM (≈ 10.1 µg/mL)	> 50 µM	25 µM (≈ 20.1 µg/mL)	< 0.025 µM	0.4 µM (≈ 0.322 µg/mL)				
CC(=O)NC[C@H]1CN(c2ccc(N3CCN(C(=O)CNC(=O)OCC4=C(C(=O)O)N5C(=O)[C@@H](NC(=O)C(NC(=O)CN(CCCCNC(=O)c6cccc(O)c6O)C(=O)c6cccc(O)c6O)c6ccccc6)[C@H]5SC4)CC3)c(F)c2)C(=O)O1 (stereo partly specified)	0.4 µM (≈ 0.473 µg/mL)	0.4 µM (≈ 0.473 µg/mL)	6 µM (≈ 7.1 µg/mL)	0.8 µM (≈ 0.947 µg/mL)	0.8 to 16 µM (≈ 0.947 to 18.9 µg/mL)	6.25 µM (≈ 7.39 µg/mL)	0.8 µM (≈ 0.947 µg/mL)	< 0.025 µM	0.2 to 0.4 µM (≈ 0.237 to 0.473 µg/mL)				Metabolite_Detected
CC(=O)NC[C@H]1CN(c2ccc(N3CCN(C(=O)CNC(=O)OCC4=C(C(=O)O)N5C(=O)[C@@H](NC(=O)C(N)c6ccccc6)[C@H]5SC4)CC3)c(F)c2)C(=O)O1 (stereo partly specified)	> 50 µM	> 50 µM	> 50 µM	> 50 µM	> 50 µM	> 50 µM	> 50 µM	> 50 µM	> 50 µM				
CC(=O)OCC1=C(C(=O)O)N2C(=O)[C@@H](NC(=O)C(N)c3ccccc3)[C@H]2SC1 (stereo partly specified)	> 50 µM	> 50 µM	> 50 µM	> 50 µM	> 50 µM	> 50 µM	> 50 µM	50 µM (≈ 20.3 µg/mL)	> 50 µM				
CC(=O)NC[C@H]1CN(c2ccc(N3CCN(C(=O)CN)CC3)c(F)c2)C(=O)O1	> 500 µM	> 500 µM	> 500 µM	> 50 µM	> 50 µM	> 50 µM	> 50 µM	> 50 µM	> 50 µM				
CC(=O)NC[C@H]1CN(c2ccc(N3CCN(C(=O)CO)CC3)c(F)c2)C(=O)O1 [EPEREZOLID]	> 50 µM	> 50 µM	> 50 µM										
